This is an account of results in ChEMBL document CHEMBL4014307, “Diindolylmethane Derivatives: Potent Agonists of the Immunostimulatory Orphan G Protein-Coupled Receptor GPR84” (J Med Chem, 2017).

Assay [1] addresses T1, G-protein coupled receptor 84 (Homo sapiens, UniProt Q9NQS5). Nature of the assay: Agonist activity at Gi coupled human GPR84 expressed in CHO cells assessed as inhibition of forskolin-induced cAMP accumulation at 10 uM after 15 mins in presence of [3H]-cAMP by radiometric assay relative to decanoic acid. The format is functional, cell-based. The method in brief:
(§1)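 Forskolin (10 µM) added with or without test compound for 15 min. Cells lysed in hot (90 °C) EDTA/Triton X-100 solution. cAMP measured radiometrically with bovine adrenal binding protein and [³H]cAMP, expressed as % of forskolin-alone response.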
Background: cAMP levels reflect the balance of adenylyl cyclase and phosphodiesterase activity.

Assay [2] deals with T1, G-protein coupled receptor 84. Nature of the assay: Agonist activity at human GPR84 expressed in CHO cells assessed as beta-arrestin recruitment after 90 mins by beta-galactosidase complementation assay. It counts as cell-based. The gist of the method:
(§2)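 CHO cells co-expressing human GPR84–β-galactosidase fragment and β-arrestin–complementary fragment, 20,000 per well. Compounds in DMSO (final ≤1 %) added for 90 min, then detection reagent for 60 min at rt; luminescence read. Three to five independent experiments in duplicate.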
Background: Recruitment of arrestin is a read-out of receptor activation apart from second messengers.

The target is the same in assay [3]. Nature of the assay: Antagonist activity at Gi coupled human GPR84 expressed in CHO cells assessed as inhibition of decanoic acid-induced receptor activation at 10 uM. The format is cell-based.
Assay [4] shares this target. Nature of the assay: Agonist activity at human GPR84 expressed in CHO cells assessed as beta-arrestin recruitment at 10 uM after 90 mins by beta-galactosidase complementation assay relative to embelin. The format is cell-based. The method in brief: as §2
Assay [5] addresses Free fatty acid receptor 1 (Homo sapiens, UniProt O14842). Nature of the assay: Agonist activity at Gq protein coupled human FFAR1 expressed in human 1321N1 cells assessed as induction of intracellular calcium level at 10 uM measured at 1.2 secs time interval by Fluo-4-AM dye based fluorescence assay. The format is functional, cell-based. The gist of the method:
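1321N1 astrocytoma cells retrovirally expressing human FFAR1, 50,000 per well, loaded 60 min at rt in dark with 3 µM Fluo-4-AM and 0.06 % Pluronic F-127 in HBSS. Compounds at 10 µM final; antagonist mode uses 30 min preincubation before TUG-424 (final 1 µM). Fluorescence at 520 nm (excitation 485 nm), 90 reads at 1.2 s intervals. Normalized to TUG-424 at 10 µM (agonist) or 1 µM (antagonist).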
A general note: Calcium flux is commonly read through the fluorescence of an indicator in the cells.

Assay [6] deals with T2, Free fatty acid receptor 4 (Homo sapiens) (UniProt Q5NUL3).
T2 sequence (whole entry): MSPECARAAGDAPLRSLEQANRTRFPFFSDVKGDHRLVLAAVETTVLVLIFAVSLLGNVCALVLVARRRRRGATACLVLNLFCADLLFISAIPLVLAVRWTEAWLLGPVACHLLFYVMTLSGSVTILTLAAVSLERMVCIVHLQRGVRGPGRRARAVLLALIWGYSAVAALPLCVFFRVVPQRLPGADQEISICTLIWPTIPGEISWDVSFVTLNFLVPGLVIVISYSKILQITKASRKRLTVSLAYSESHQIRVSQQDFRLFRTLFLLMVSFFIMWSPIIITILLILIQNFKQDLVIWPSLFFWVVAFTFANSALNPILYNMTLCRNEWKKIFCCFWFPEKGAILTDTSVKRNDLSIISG
Nature of the assay: Antagonist activity at human FFAR4 expressed in CHO cells assessed as inhibition of TUG-89-induced beta-arrestin recruitment at 10 uM preincubated for 30 mins followed by TUG-89 addition measured after 90 mins by beta-galactosidase complementation assay. It counts as cell-based.

The target in assay [7] is T1, G-protein coupled receptor 84. Nature of the assay: Agonist activity at Gi coupled human GPR84 expressed in CHO cells assessed as inhibition of forskolin-induced cAMP accumulation after 15 mins in presence of [3H]-cAMP by radiometric assay. It counts as functional, cell-based. The method in brief:
as §1

Assay [8] deals with T2, Free fatty acid receptor 4 (Homo sapiens). Nature of the assay: Agonist activity at human FFAR4 expressed in CHO cells assessed as beta-arrestin recruitment at 10 uM after 90 mins by beta-galactosidase complementation assay. It counts as cell-based. The gist of the method: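 Human FFAR4 in CHO β-galactosidase complementation cells, 30,000 per well, serum-free F12 ~4 h before assay; final DMSO 1 %, compounds 10 µM. Agonist mode: 90 min with agonist, then detection 60 min rt dark; luminescence. 3–4 experiments in duplicate.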

Calls of active or inactive are those of the source. Some results are limits rather than exact numbers.

T1 sequence (Q9NQS5 whole entry): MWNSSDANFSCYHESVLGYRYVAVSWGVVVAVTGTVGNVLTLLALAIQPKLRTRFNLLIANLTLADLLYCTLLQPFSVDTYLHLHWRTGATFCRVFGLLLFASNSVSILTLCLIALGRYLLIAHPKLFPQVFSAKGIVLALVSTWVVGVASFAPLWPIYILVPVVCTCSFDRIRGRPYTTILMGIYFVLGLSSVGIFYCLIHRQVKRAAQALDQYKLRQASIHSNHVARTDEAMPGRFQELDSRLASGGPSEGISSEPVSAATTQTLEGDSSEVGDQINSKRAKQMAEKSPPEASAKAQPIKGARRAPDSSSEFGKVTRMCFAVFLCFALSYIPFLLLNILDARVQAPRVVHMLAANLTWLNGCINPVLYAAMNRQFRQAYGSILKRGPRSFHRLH
Chain of Free fatty acid receptor 1 (O14842 whole entry): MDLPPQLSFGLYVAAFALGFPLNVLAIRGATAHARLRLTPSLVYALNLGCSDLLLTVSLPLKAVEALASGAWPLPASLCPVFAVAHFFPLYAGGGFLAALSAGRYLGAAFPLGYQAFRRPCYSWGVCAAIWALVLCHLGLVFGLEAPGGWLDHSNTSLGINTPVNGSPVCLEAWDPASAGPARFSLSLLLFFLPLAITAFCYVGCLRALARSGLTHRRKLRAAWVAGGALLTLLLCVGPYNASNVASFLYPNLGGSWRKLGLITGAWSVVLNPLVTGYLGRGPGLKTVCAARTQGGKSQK

`O=C1Nc2ccccc2C1=Cc1ccc2[nH]ccc2c1`: the Emax was -16% in assay [1] and -7% in assay [4]. The EC50 in assay [2] and in assay [7] was over 10 µM each time. Moreover, the inhibition entry in assay [3] and in assay [6] was “inactive” each time. Moreover, the outcome in assay [5] and in assay [8] was inactive.
On to `O=C(O)c1ccc2[nH]cc(Cc3c[nH]c4ccc(C(=O)O)cc34)c2c1`, for which the Emax in assay [1] was 28%; in assay [4], -5%. For the same compound, the EC50 in assay [2] was over 10 µM; in assay [7], at least 10 µM. The inhibition entry in assay [3] and in assay [6] was “inactive” in each case. The outcome in assay [5] and in assay [8] was inactive.
As for `c1ccc2c(C(c3c[nH]c4ccccc34)c3c[nH]c4ccccc34)c[nH]c2c1`, the Emax is -10% in assay [1] and 10% in assay [4]. Moreover, the EC50 in assay [2] and in assay [7] was over 10 µM in each case. Further, the inhibition entry in assay [3] and in assay [6] was “inactive” in each case. Further, the result in assay [5] and in assay [8] was inactive.
Turning to `Fc1cc2[nH]cc(Cc3c[nH]c4cc(F)c(F)cc34)c2cc1F`, the Emax in assay [1] is 121%; in assay [4], 92%. Moreover, the EC50 in assay [2] came out at 10.3 µM; in assay [7] it was 0.187 µM. The outcome in assay [5] and in assay [8] was inactive. The inhibition result in assay [6] was “inactive”.
For the compound `Clc1cccc2[nH]cc(Cc3c[nH]c4cccc(Cl)c34)c12`, the figures for the Emax in assay [1] and in assay [4] were 111% and 25%, respectively. Moreover, the results for the concentration giving a half-maximal response (EC50) in assay [2] and in assay [7] were over 10 µM and 1.14 µM, respectively. Also, the result in assay [5] and in assay [8] was inactive. The inhibition result in assay [6] was “inactive”.
As to `CC(c1c[nH]c2ccccc12)c1c[nH]c2ccccc12` [VIBRINDOLE A], the figures for the Emax in assay [1] and in assay [4] were -5% and 3%, respectively. The EC50 in assay [2] and in assay [7] was over 10 µM throughout. The inhibition result in assay [3] and in assay [6] was “inactive” throughout. The outcome in assay [5] and in assay [8] was inactive.
In the case of `O=C1Nc2ccccc2/C1=C/c1c[nH]c2ccccc12`, the Emax is -17% in assay [1] and -22% in assay [4]. Besides, the EC50 in assay [2] and in assay [7] was over 10 µM each time. The inhibition entry in assay [3] and in assay [6] was “inactive” throughout. Also, the outcome in assay [5] and in assay [8] was inactive.
In the case of `Oc1ccc(C(c2c[nH]c3ccccc23)c2c[nH]c3ccccc23)cc1`, the Emax was 7% in assay [1] and -5% in assay [4]. Further, the EC50 in assay [2] and in assay [7] was over 10 µM throughout. In addition, the inhibition entry in assay [3] and in assay [6] was “inactive” throughout. Also, the outcome in assay [5] and in assay [8] was inactive.
Regarding `Fc1ccc2[nH]cc(Cc3c[nH]c4ccccc34)c2c1`, the Emax in assay [1] turned out to be 115%; in assay [4] it was 72%. The result in assay [5] and in assay [8] was inactive. Besides, the inhibition result in assay [6] is “inactive”.
On to `O=C(c1c[nH]c2ccccc12)c1c[nH]c2ccccc12`, for which the values for the Emax in assay [1] and in assay [4] were 104% and 161%, respectively. Moreover, the EC50 in assay [2] was determined as 19 µM; in assay [7] it was 0.553 µM. Further, the outcome in assay [5] and in assay [8] was inactive. Besides, the inhibition entry in assay [6] was “inactive”.
As for `CCCCC(c1c[nH]c2ccccc12)c1c[nH]c2ccccc12`, the Emax in assay [1] was -4%; in assay [4], -3%. Also, the EC50 in assay [2] and in assay [7] was over 10 µM throughout. Moreover, the inhibition entry in assay [3] and in assay [6] was “inactive” each time. The outcome in assay [5] and in assay [8] was inactive.
Consider `Fc1cc2cc[nH]c2cc1F`, for which the EC50 in assay [2] is 2.97 µM; in assay [7] it was over 10 µM.
On to `Fc1cc2c(Cc3c[nH]c4cc(Cl)c(F)cc34)c[nH]c2cc1Cl`, for which the Emax in assay [1] is 83%; in assay [4], 181%. In addition, the EC50 in assay [2] was 3.98 µM; in assay [7], 10.8 µM. For the same compound, the inhibition entry in assay [6] was “inactive”. Besides, the outcome in assay [8] was inactive.
On to `Fc1ccc2[nH]cc(Cc3c[nH]c4ccc(F)c(F)c34)c2c1F`, for which the Emax in assay [1] is 123%; in assay [4], -2%. In addition, the values for the half-maximal effective concentration (EC50) in assay [2] and in assay [7] were over 10 µM and 0.377 µM, respectively. The result in assay [5] and in assay [8] was inactive. Besides, the inhibition result in assay [6] is “inactive”.
Consider `COc1ccc2[nH]cc(Cc3c[nH]c4ccccc34)c2c1`, for which the Emax in assay [1] turned out to be 97%; in assay [4] it was 110%. Moreover, the EC50 in assay [2] was 6.47 µM; in assay [7], 1.89 µM. Further, the result in assay [5] and in assay [8] was inactive. Further, in assay [6], the inhibition result was “inactive”.
For `Clc1ccc2c(Cc3c[nH]c4cc(Cl)ccc34)c[nH]c2c1`, the Emax in assay [1] stood at 4%; in assay [4] it was 118%. For the same compound, the results for the EC50 in assay [2] and in assay [7] were 5.34 µM and over 10 µM, respectively. For the same compound, the inhibition result in assay [3] and in assay [6] was “inactive” each time. Moreover, the result in assay [5] and in assay [8] was inactive.
As for `c1cnc2[nH]cc(Cc3c[nH]c4ncccc34)c2c1`, the figures for the Emax in assay [1] and in assay [4] were -12% and 115%, respectively. The EC50 in assay [2] is 2.27 µM; in assay [7], over 10 µM. The inhibition result in assay [3] and in assay [6] was “inactive” in each case. Also, the outcome in assay [5] and in assay [8] was inactive.
For the compound `Fc1ccc2c(Cc3c[nH]c4cc(F)ccc34)c[nH]c2c1`, the Emax was determined as 89% in assay [1] and 48% in assay [4]. In addition, the EC50 turned out to be 7.53 µM in assay [2] and 0.625 µM in assay [7]. The outcome in assay [5] and in assay [8] was inactive. In addition, the inhibition entry in assay [6] is “inactive”.
Regarding `Cn1cc(Cc2cn(C)c3ccccc23)c2ccccc21`, the Emax is -37% in assay [1] and -3% in assay [4]. Moreover, the EC50 in assay [2] and in assay [7] was over 10 µM throughout. In addition, the inhibition entry in assay [3] and in assay [6] was “inactive” each time. Besides, the outcome in assay [5] and in assay [8] was inactive.
As to `Cc1ccc2[nH]cc(Cc3c[nH]c4ccc(C)cc34)c2c1`, the Emax is 45% in assay [1] and 49% in assay [4]. Further, the EC50 in assay [2] and in assay [7] was at least 10 µM in each case. Also, the outcome in assay [5] and in assay [8] was inactive. Also, in assay [6], the inhibition entry is “inactive”.
On to `COc1ccc2[nH]cc(Cc3c[nH]c4ccc(OC)cc34)c2c1`, for which the Emax was found to be 119% in assay [1] and 103% in assay [4]. Further, the figures for the EC50 in assay [2] and in assay [7] were 1.2 µM and 0.365 to 0.369 µM, respectively. Further, the result in assay [5] and in assay [8] was inactive. Moreover, in assay [6], the inhibition result was “inactive”.
Consider `Cc1cccc2[nH]cc(Cc3c[nH]c4cccc(C)c34)c12`, for which the Emax in assay [1] turned out to be 112%; in assay [4], 24%. Further, the figures for the EC50 in assay [2] and in assay [7] were over 10 µM and 0.987 µM, respectively. For the same compound, the result in assay [5] and in assay [8] was inactive. Also, the inhibition result in assay [6] was “inactive”.

Broadly, the Emax is the size of the effect at its maximum, as opposed to the concentration needed. Usually EC50 stands for the concentration giving half of the maximal effect.
